Data: ChEMBL document CHEMBL1926569, “Novel (E)-1-(4-methyl-2-(alkylamino)thiazol-5-yl)-3-arylprop-2-en-1-ones as potent antimicrobial agents” (2011)
Values after ≈ are worked out from the molar mass of the structure shown. Blank lines part the entries; values can stand above or below the molecule they belong to.

Experiments:
[1] = test system: Staphylococcus aureus; test: Antibacterial activity against Staphylococcus aureus ATCC 6538 after 24 hrs by microdilution method; type: functional; settings: ATCC 6538, 24 h
How it was run: (§1)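 Broth microdilution in 96-well plates. Bacterial suspensions were adjusted in sterile saline to 1.0 × 10⁵ CFU/ml, prepared daily and kept at 4 °C. Compound was added to LB broth with 1.0 × 10⁴ CFU per well and shaken at 160 rpm for 24 h at […] (so in the source). MIC is the lowest concentration with no visible growth under a binocular microscope. OD655 was also read. Duplicate, repeated three times.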

[2] = test system: Bacillus cereus; test: Antibacterial activity against clinical isolate of Bacillus cereus after 24 hrs by microdilution method; type: functional; how it was run: as §1
[3] = test system: Micrococcus flavus; test: Antibacterial activity against Micrococcus flavus ATCC 10240 after 24 hrs by microdilution method; type: functional; settings: ATCC 10240, 24 h; how it was run: as §1
[4] = test system: Listeria monocytogenes; test: Antibacterial activity against Listeria monocytogenes NCTC 7973 after 24 hrs by microdilution method; type: functional; settings: NCTC 7973, 24 h; how it was run: as §1
[5] = test system: Pseudomonas aeruginosa; test: Antibacterial activity against Pseudomonas aeruginosa ATCC 27853 after 24 hrs by microdilution method; type: functional; settings: ATCC 27853, 24 h; how it was run: as §1
[6] = test system: Salmonella typhimurium; test: Antibacterial activity against Salmonella Typhimurium ATCC 13311 after 24 hrs by microdilution method; type: functional, Salmonella enterica subsp. enterica serovar Typhimurium; settings: Salmonella enterica, ATCC 13311, 24 h; how it was run: as §1
[7] = test system: Escherichia coli; test: Antibacterial activity against Escherichia coli ATCC 35210 after 24 hrs by microdilution method; type: functional; settings: ATCC 35210, 24 h; how it was run: as §1
[8] = test system: Enterococcus faecalis; test: Antibacterial activity against Enterococcus faecalis isolated from human after 24 hrs by microdilution method; type: functional; how it was run: as §1
[9] = test system: Staphylococcus aureus; test: Antibacterial activity against Staphylococcus aureus ATCC 6538 incubated for 24 hrs followed by serial sub-cultivation for 24 hrs by microdilution method; type: functional; settings: ATCC 6538, 24 h
How it was run: (§2)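 MBC: after the 24 h LB broth microdilution (1.0 × 10⁴ CFU per well, 160 rpm), wells were serially sub-cultured into fresh broth plates and incubated a further 24 h. MBC is the lowest concentration with no visible growth, taken as 99.5% killing of the original inoculum. Duplicate, repeated three times.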

[10] = test system: Bacillus cereus; test: Antibacterial activity against clinical isolate of Bacillus cereus incubated for 24 hrs followed by serial sub-cultivation for 24 hrs by microdilution; type: functional; how it was run: as §2
[11] = test system: Micrococcus flavus; test: Antibacterial activity against Micrococcus flavus ATCC 10240 incubated for 24 hrs followed by serial sub-cultivation for 24 hrs by microdilution; type: functional; settings: ATCC 10240, 24 h; how it was run: as §2
[12] = test system: Listeria monocytogenes; test: Antibacterial activity against Listeria monocytogenes NCTC 7973 incubated for 24 hrs followed by serial sub-cultivation for 24 hrs by microdilution; type: functional; settings: NCTC 7973, 24 h; how it was run: as §2
[13] = test system: Pseudomonas aeruginosa; test: Antibacterial activity against Pseudomonas aeruginosa ATCC 27853 incubated for 24 hrs followed by serial sub-cultivation for 24 hrs by microdilution; type: functional; settings: ATCC 27853, 24 h; how it was run: as §2
[14] = test system: Salmonella typhimurium; test: Antibacterial activity against Salmonella Typhimurium ATCC 13311 incubated for 24 hrs followed by serial sub-cultivation for 24 hrs by microdilution; type: functional, Salmonella enterica subsp. enterica serovar Typhimurium; settings: Salmonella enterica, ATCC 13311, 24 h; how it was run: as §2
[15] = test system: Escherichia coli; test: Antibacterial activity against Escherichia coli ATCC 35210 incubated for 24 hrs followed by serial sub-cultivation for 24 hrs by microdilution; type: functional; settings: ATCC 35210, 24 h; how it was run: as §2
[16] = test system: Enterococcus faecalis; test: Antibacterial activity against Enterococcus faecalis isolated from human incubated for 24 hrs followed by serial sub-cultivation for 24 hrs by microdilution; type: functional; how it was run: as §2
[17] = test system: Aspergillus ochraceus; test: Antifungal activity against Aspergillus ochraceus ATCC 12066 after 72 hrs by serial dilution technique; type: functional; settings: ATCC 12066, 72 h
How it was run: (§3)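 Modified microdilution in 96-well plates. Fungi were kept on malt agar at 4 °C. Spores were washed off in sterile 0.85% saline with 0.1% Tween 80. Compounds were dissolved at 1 mg/ml in 5% DMSO with 0.1% Tween 80 and added to malt broth with inoculum. Plates were shaken at 160 rpm for 72 h at 28 °C. Duplicate, repeated three times.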

[18] = test system: Aspergillus niger; test: Antifungal activity against Aspergillus niger ATCC 6275 after 72 hrs by serial dilution technique; type: functional; settings: ATCC 6275, 72 h; how it was run: as §3
[19] = test system: Aspergillus flavus; test: Antifungal activity against Aspergillus flavus ATCC 9643 after 72 hrs by serial dilution technique; type: functional; settings: ATCC 9643, 72 h; how it was run: as §3
[20] = test system: Talaromyces funiculosus; test: Antifungal activity against Penicillium funiculosum ATCC 36839 after 72 hrs by serial dilution technique; type: functional; settings: ATCC 36839, 72 h; how it was run: as §3
[21] = test system: Penicillium ochrochloron; test: Antifungal activity against Penicillium ochrochloron ATCC 9112 after 72 hrs by serial dilution technique; type: functional; settings: ATCC 9112, 72 h; how it was run: as §3
[22] = test system: Trichoderma viride; test: Antifungal activity against Trichoderma viride IAM 5061 after 72 hrs by serial dilution technique; type: functional; settings: IAM 5061, 72 h; how it was run: as §3
[23] = test system: Candida albicans; test: Antifungal activity against Candida albicans isolated from human after 72 hrs by serial dilution technique; type: functional; how it was run: as §3
[24] = test system: Aspergillus ochraceus; test: Antifungal activity against Aspergillus ochraceus ATCC 12066 incubated for 72 hrs followed by serial sub-cultivation for 72 hrs by serial dilution technique; type: functional; settings: ATCC 12066, 72 h
How it was run: (§4)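 MFC: material from 72 h malt broth microdilution wells was serially sub-cultured into fresh broth plates and incubated a further 72 h at 28 °C. Fungicidal concentration is taken from growth after sub-culture. Duplicate, repeated three times.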

[25] = test system: Aspergillus fumigatus; test: Antifungal activity against Aspergillus fumigatus isolated from human incubated for 72 hrs followed by serial sub-cultivation for 72 hrs by serial dilution technique; type: functional; how it was run: as §4
[26] = test system: Aspergillus niger; test: Antifungal activity against Aspergillus niger ATCC 6275 incubated for 72 hrs followed by serial sub-cultivation for 72 hrs by serial dilution technique; type: functional; settings: ATCC 6275, 72 h; how it was run: as §4
[27] = test system: Aspergillus flavus; test: Antifungal activity against Aspergillus flavus ATCC 9643 incubated for 72 hrs followed by serial sub-cultivation for 72 hrs by serial dilution technique; type: functional; settings: ATCC 9643, 72 h; how it was run: as §4
[28] = test system: Talaromyces funiculosus; test: Antifungal activity against Penicillium funiculosum ATCC 36839 incubated for 72 hrs followed by serial sub-cultivation for 72 hrs by serial dilution technique; type: functional; settings: ATCC 36839, 72 h; how it was run: as §4
[29] = test system: Penicillium ochrochloron; test: Antifungal activity against Penicillium ochrochloron ATCC 9112 incubated for 72 hrs followed by serial sub-cultivation for 72 hrs by serial dilution technique; type: functional; settings: ATCC 9112, 72 h; how it was run: as §4
[30] = test system: Trichoderma viride; test: Antifungal activity against Trichoderma viride IAM 5061 incubated for 72 hrs followed by serial sub-cultivation for 72 hrs by serial dilution technique; type: functional; settings: IAM 5061, 72 h; how it was run: as §4
[31] = test system: Candida albicans; test: Antifungal activity against Candida albicans isolated from human incubated for 72 hrs followed by serial sub-cultivation for 72 hrs by serial dilution technique; type: functional; how it was run: as §4
[32] = test system: Pseudomonas aeruginosa; test: Ratio of ampicillin MIC to compound MIC for Pseudomonas aeruginosa ATCC 27853; type: functional
[33] = test system: Aspergillus ochraceus; test: Ratio of bifonazole to compound for Aspergillus ochraceus ATCC 12066; type: functional
[34] = test system: Aspergillus niger; test: Ratio of bifonazole to compound for Aspergillus niger ATCC 6275; type: functional
[35] = test system: Talaromyces funiculosus; test: Ratio of bifonazole to compound for Penicillium funiculosum ATCC 36839; type: functional
[36] = test system: Penicillium ochrochloron; test: Ratio of bifonazole to compound for Penicillium ochrochloron ATCC 9112; type: functional
[37] = test system: Trichoderma viride; test: Ratio of bifonazole to compound for Trichoderma viride IAM 5061; type: functional
[38] = test system: Candida albicans; test: Ratio of bifonazole to compound for Candida albicans isolated from human; type: functional
[39] = test system: Aspergillus ochraceus; test: Ratio of ketoconazole to compound for Aspergillus ochraceus ATCC 12066; type: functional
[40] = test system: Aspergillus fumigatus; test: Ratio of ketoconazole to compound for Aspergillus fumigatus isolated from human; type: functional
[41] = test system: Penicillium ochrochloron; test: Ratio of ketoconazole to compound for Penicillium ochrochloron ATCC 9112; type: functional
[42] = test system: Candida albicans; test: Ratio of ketoconazole to compound for Candida albicans isolated from human; type: functional
[43] = test system: Aspergillus ochraceus; test: Antifungal activity against Aspergillus ochraceus after 72 hrs by serial dilution technique

- MIC [1]: 68.9 µM (≈ 20 µg/mL)
- MIC [2]: 86.2 µM (≈ 25 µg/mL)
- MIC [3]: 51.7 µM (≈ 15 µg/mL)
- MIC [4]: 86.2 µM (≈ 25 µg/mL)
- MIC [5]: 68.9 µM (≈ 20 µg/mL)
- MIC [6]: 51.7 µM (≈ 15 µg/mL)
- MIC [7]: 51.7 µM (≈ 15 µg/mL)
- MIC [8]: 51.7 µM (≈ 15 µg/mL)
- MIC [17]: 68.9 µM (≈ 20 µg/mL)
- MIC [18]: 34.5 µM (≈ 10 µg/mL)
- MIC [19]: 68.9 µM (≈ 20 µg/mL)
- MIC [20]: 34.5 µM (≈ 10 µg/mL)
- MIC [21]: 68.9 µM (≈ 20 µg/mL)
- MIC [22]: 34.5 µM (≈ 10 µg/mL)
- MIC [23]: 34.5 µM (≈ 10 µg/mL)
- MIC [43]: 51.7 µM (≈ 15 µg/mL)
Structure (SMILES): CCNc1nc(C)c(C(=O)/C=C/c2ccc(F)cc2)s1
- MBC [9]: 68.9 µM (≈ 20 µg/mL)
- MBC [10]: 86.2 µM (≈ 25 µg/mL)
- MBC [11]: 68.9 µM (≈ 20 µg/mL)
- MBC [12]: 103 µM (≈ 30 µg/mL)
- MBC [13]: 68.9 µM (≈ 20 µg/mL)
- MBC [14]: 51.7 µM (≈ 15 µg/mL)
- MBC [15]: 68.9 µM (≈ 20 µg/mL)
- MBC [16]: 68.9 µM (≈ 20 µg/mL)
- MFC [24]: 86.2 µM (≈ 25 µg/mL)
- MFC [25]: 68.9 µM (≈ 20 µg/mL)
- MFC [26]: 51.7 µM (≈ 15 µg/mL)
- MFC [27]: 86.2 µM (≈ 25 µg/mL)
- MFC [28]: 68.9 µM (≈ 20 µg/mL)
- MFC [29]: 86.2 µM (≈ 25 µg/mL)
- MFC [30]: 68.9 µM (≈ 20 µg/mL)
- MFC [31]: 68.9 µM (≈ 20 µg/mL)
- Ratio [32]: 10
- Ratio [33]: 10
- Ratio [34]: 10
- Ratio [35]: 10
- Ratio [36]: 10
- Ratio [37]: 10
- Ratio [38]: 10
- Ratio [39]: 10
- Ratio [40]: 10
- Ratio [41]: 10
- Ratio [42]: 10

- MIC [1]: 68.9 µM (≈ 20 µg/mL)
- MIC [2]: 51.7 µM (≈ 15 µg/mL)
- MIC [3]: 34.5 µM (≈ 10 µg/mL)
- MIC [4]: 86.2 µM (≈ 25 µg/mL)
- MIC [5]: 68.9 µM (≈ 20 µg/mL)
- MIC [6]: 51.7 µM (≈ 15 µg/mL)
- MIC [7]: 68.9 µM (≈ 20 µg/mL)
- MIC [8]: 51.7 µM (≈ 15 µg/mL)
- MIC [17]: 68.9 µM (≈ 20 µg/mL)
- MIC [18]: 34.5 µM (≈ 10 µg/mL)
- MIC [19]: 68.9 µM (≈ 20 µg/mL)
- MIC [20]: 34.5 µM (≈ 10 µg/mL)
- MIC [21]: 34.5 µM (≈ 10 µg/mL)
- MIC [22]: 34.5 µM (≈ 10 µg/mL)
- MIC [23]: 34.5 µM (≈ 10 µg/mL)
- MIC [43]: 34.5 µM (≈ 10 µg/mL)
Structure (SMILES): CCNc1nc(C)c(C(=O)/C=C/c2cccc(F)c2)s1
- MBC [9]: 103 µM (≈ 30 µg/mL)
- MBC [10]: 68.9 µM (≈ 20 µg/mL)
- MBC [11]: 86.2 µM (≈ 25 µg/mL)
- MBC [12]: 86.2 µM (≈ 25 µg/mL)
- MBC [13]: 68.9 µM (≈ 20 µg/mL)
- MBC [14]: 51.7 µM (≈ 15 µg/mL)
- MBC [15]: 86.2 µM (≈ 25 µg/mL)
- MBC [16]: 68.9 µM (≈ 20 µg/mL)
- MFC [24]: 86.2 µM (≈ 25 µg/mL)
- MFC [25]: 68.9 µM (≈ 20 µg/mL)
- MFC [26]: 68.9 µM (≈ 20 µg/mL)
- MFC [27]: 86.2 µM (≈ 25 µg/mL)
- MFC [28]: 68.9 µM (≈ 20 µg/mL)
- MFC [29]: 68.9 µM (≈ 20 µg/mL)
- MFC [30]: 68.9 µM (≈ 20 µg/mL)
- MFC [31]: 68.9 µM (≈ 20 µg/mL)
- Ratio [32]: 10
- Ratio [33]: 10
- Ratio [34]: 10
- Ratio [35]: 10
- Ratio [36]: 10
- Ratio [37]: 10
- Ratio [38]: 10
- Ratio [39]: 10
- Ratio [40]: 10
- Ratio [41]: 10
- Ratio [42]: 10
